Screens from PubChem BioAssay.
Compounds with a hit are over-represented: about 4.2% of the library has one in this group of screens.
KCC2 mod: KCC2 cotransporter modulators, thallium flux, primary screen, cell-based, HEK293 KCC2, FluoZin-2 fluorescence, MLSMR. KCC2 cells, thallium flux FluoZin-2 fluorescence. Solute carrier family 12 member 5 (Homo sapiens), Q9H2X9. B-score of Tl+ flux slope (higher = more flux/activation; lower = inhibition) at 10 µM. actives 2.2% (n = 190,000);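 active means thallium flux slope and its plate-corrected score both differing from the plate sample mean at a set confidence after two filtering rounds, in either direction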;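 further: slope of fluorescence scaled to starting intensity during 10 to 20 s after thallium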
Target sequence (Q9H2X9 whole entry, looked up): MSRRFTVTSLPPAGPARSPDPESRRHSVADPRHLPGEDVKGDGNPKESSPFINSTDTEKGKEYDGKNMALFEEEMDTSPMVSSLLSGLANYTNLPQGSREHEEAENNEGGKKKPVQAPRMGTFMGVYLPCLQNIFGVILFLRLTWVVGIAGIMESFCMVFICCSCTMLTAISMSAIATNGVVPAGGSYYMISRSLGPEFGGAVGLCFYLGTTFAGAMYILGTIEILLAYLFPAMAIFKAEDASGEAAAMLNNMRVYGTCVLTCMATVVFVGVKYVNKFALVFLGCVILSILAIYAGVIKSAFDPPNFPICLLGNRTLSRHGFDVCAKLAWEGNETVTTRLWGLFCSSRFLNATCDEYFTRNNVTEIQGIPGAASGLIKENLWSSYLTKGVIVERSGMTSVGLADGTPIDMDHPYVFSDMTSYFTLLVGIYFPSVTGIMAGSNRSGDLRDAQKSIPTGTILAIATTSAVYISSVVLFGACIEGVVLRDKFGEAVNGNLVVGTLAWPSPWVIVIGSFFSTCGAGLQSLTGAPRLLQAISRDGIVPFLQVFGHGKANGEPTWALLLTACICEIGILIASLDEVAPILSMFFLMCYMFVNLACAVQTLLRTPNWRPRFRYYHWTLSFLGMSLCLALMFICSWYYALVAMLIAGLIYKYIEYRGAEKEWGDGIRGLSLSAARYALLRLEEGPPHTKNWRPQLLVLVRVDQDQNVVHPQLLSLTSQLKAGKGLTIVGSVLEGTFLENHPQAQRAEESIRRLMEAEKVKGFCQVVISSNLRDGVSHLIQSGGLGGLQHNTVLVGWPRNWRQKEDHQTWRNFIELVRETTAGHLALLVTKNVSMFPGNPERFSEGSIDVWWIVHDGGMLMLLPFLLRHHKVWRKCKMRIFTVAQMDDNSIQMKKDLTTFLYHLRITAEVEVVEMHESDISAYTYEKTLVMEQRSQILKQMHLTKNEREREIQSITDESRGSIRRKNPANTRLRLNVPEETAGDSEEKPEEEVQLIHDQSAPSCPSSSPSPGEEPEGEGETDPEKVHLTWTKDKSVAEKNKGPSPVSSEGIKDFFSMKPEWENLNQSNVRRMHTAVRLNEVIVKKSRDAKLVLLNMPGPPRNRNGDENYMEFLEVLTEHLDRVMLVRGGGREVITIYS
SKKanGAS inh: S. pyogenes SKKanGAS growth inhibitors in kanamycin, primary screen, streptokinase expression inhibitor project, SKKanGAS strain, BacTiter-Glo luminescence | 6 h | inhibition, % at 7.5 µM | actives 1.3% (n = 300,000);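 active means mean replicate score, as percent of positive control median, at least 50; inconclusive means mean below 50 but one replicate at or above 50; inactive means mean and every replicate below 50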;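 further: strain carries kanamycin resistance gene driven by streptokinase promoter and grows in 40 µg/ml kanamycin; loss of luminescence reflects streptokinase promoter inhibition or plain growth inhibition; 0% = median of DMSO wells and 100% = positive control at its reference dose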
Insulin prom up: insulin promoter activators in MIN6 cells, imaging, high-content screening, mouse beta cells; MIN6 insulin promoter-GFP reporter; stronger effect = higher value; z-score at 5 µM; actives 0.3% (n = 190,000);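 active means z-score above 3 at 5 µM with at least 500 cells counted in the well; inconclusive means wells under 500 cells, flagged as cytotoxic or low count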
Autophagy mod: autophagy modulators in MEF cells, primary screen, imaging, high-content, MEF GFP-LC3; MEF GFP-LC3 puncta imaging; test concentration mostly 10 µM; calls only at 10 µM (by protocol); actives 0.98% (n = 190,000);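 active means percentage of spot-positive cells more than 3 SD above its plate mean, without a fluorescence outlier flag or 80% toxicity; inconclusive means no clear call, values can overlap the other calls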;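 further: spot-positive cell cutoff set from DMSO-treated cells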
Rad51 HR inh: human RAD51 strand exchange inhibitors, primary screen, biochemical, fluorescence; hRad51 DNA strand exchange, fluorescence dequenching; DNA repair protein RAD51 homolog 1 (Homo sapiens), Q06609; actives 0.085% (n = 200,000); inhibition, % at 10 µM;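 active means inhibition above 40% at the single screening dose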;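 further: 0% = DMSO control wells and 100% = blanks with heterologous ssDNA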
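Material: human Rad51–ssDNA filaments; Probe or stimulus: labelled 47-mer dsDNA for strand exchange; Doses: single 10 µM dose; Incubation: 37 °C 15-min filament assembly, 30-min compound preincubation, 15-min exchange; Technique: FRET fluorescence dequenching, excitation 485 nm, emission 520 nm; Measure: Fluorescence-based percent inhibition, control- and blank-normalised; Benchmarks: plate control and blank wells.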
WT yeast gro inh: growth inhibition of WT strain, primary screen, mitochondrial fusion inhibitor project, WT and mutant strains, chemical genetic. mitochondrial fusion phenotypic screen. inhibition, % at 10 µM. actives 2.1% (n = 190,000). AID 1362, 2008; in the data active means inhibition above about 58%; tested in S. cerevisiae
KCC2 secondary: KCC2 modulators in sodium-free buffer, confirmation, cell-based, HEK293 KCC2, thallium flux, secondary assay. normalised thallium flux (F/F0 slope) at 10 µM. actives 15% (n = 3,700). shares compounds with KCC2 mod. FluoZin2 fluorescence; stronger effect = higher value;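 active means thallium flux slope above the same plate's solvent-only control mean plus 3 SD; inconclusive means the two replicate wells disagree; inactive means no significant difference from solvent-only control wells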
KCC2 bumet counter: thallium flux persisting under bumetanide in KCC2 cells, confirmation, counter-screen for KCC2 modulator project, cell-based, HEK293 KCC2, FluoZin2, secondary assay 3 | normalized thallium flux at 10 µM | HEK293-KCC2 + bumetanide/ouabain; stronger effect = higher value | shares compounds with KCC2 mod | actives 49% (n = 3,700);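 active means thallium entry rate above the same plate's blocked-transporter control wells by more than 3 SD; inconclusive means the two repeat wells disagree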;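 further: raw slope of fluorescence over initial fluorescence between 10 and 20 s after thallium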
KCC2 sec2: KCC2 modulators without ouabain present, confirmation, cell-based, HEK293 KCC2, thallium flux, FluoZin2, secondary assay 2 | actives 23% (n = 3,700) | shares compounds with KCC2 mod | AID 1715, 2009 | normalized thallium flux at 10 µM | thallium flux FluoZin2 fluorescence; actives lie on both sides; F/F0 rise rate, 10–20 s post-thallium;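 active means thallium flux slope more than 3 SD above or below the plate's solvent-only control mean, mostly below; inconclusive means the two repeat wells disagreed; inactive means no significant shift from solvent-only controls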;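 further: raw slope with 0.1% DMSO as baseline and bumetanide as block control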
HEK293 Tl flux: thallium flux modulation in parental HEK cells, confirmation, counter-screen for KCC2 modulator project, cell-based, counterscreen 1; actives 46% (n = 3,700); shares compounds with KCC2 mod; AID 1716, 2009; thallium flux rate (normalised fluorescence) at 10 µM; HEK293 parental cells, thallium flux FluoZin2, ouabain; baseline-ratio fluorescence slope, 10–20 s after thallium;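 active means thallium flux rate significantly above the same plate's solvent-only control wells, beyond their mean plus 3 SD; inconclusive means the two replicate wells gave conflicting results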
KCC2 ouabain: KCC2 inhibitors and activators, ouabain retest, confirmation, HEK-KCC2 cells; raw Tl+ flux slope (below DMSO = inhibition, above = activation) at 10 µM; actives 48% (n = 3,700); shares compounds with KCC2 mod; AID 1717, 2009; HEK293-KCC2, thallium flux FluoZin2 fluorescence; bidirectional: low = inhibitor, high = activator;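 active means thallium flux slope beyond 3 SD from same-plate DMSO control mean in most replicates, usually higher, sometimes lower; inconclusive means repeat tests gave conflicting results; inactive means no significant difference from controls in most replicates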;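 further: slope of initial-normalized fluorescence between seconds 10 and 20 after thallium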
HEK293 Tl flux2: native HEK Tl+ uptake effects, second counter-screen – HEK cells, counterscreen 2, counter-screen for KCC2 modulator project, confirmation; shares compounds with KCC2 mod; HEK293 parental, thallium flux FluoZin-2 fluorescence slope; AID 1718, 2009; actives 33% (n = 3,700); thallium flux slope at 10 µM;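 active means thallium flux slope above the same plate's solvent-control mean plus 3 SD in both duplicate wells; inconclusive means duplicate wells that disagreed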;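 further: run without ouabain in cells lacking the KCC2 cotransporter; slope of fluorescence scaled to its starting value between 10 and 20 s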
* hit, by the source's call; i = inactive; ? = inconclusive; / = no result shown.

SMILES	KCC2 mod	SKKanGAS inh	Insulin prom up	Autophagy mod	Rad51 HR inh	WT yeast gro inh	KCC2 secondary	KCC2 bumet counter	KCC2 sec2	HEK293 Tl flux	KCC2 ouabain	HEK293 Tl flux2
COc1cc(C2SCC(=O)N2Cc2ccccc2)cc(OC)c1OC (centres undefined)	/	0	/	/	/	/	/	/	/	/	/	/
Oc1[nH]c2ccc(Br)cc2c1N=NC(=S)NCC1CCCO1 (centres undefined)	35*	81*	-0.68	/	13	/	0.014*	0.048*	0.034	?	0.036*	0.018*
C=C(C)COc1ccc(-c2nc(N)ncc2-c2ccc(OC)c(OC)c2)c(O)c1	/	-4	/	/	/	/	/	/	/	/	/	/
Cc1ccc(NC(=O)CCCSc2ccccc2)cc1S(=O)(=O)N1CCOCC1	-3*	-13	-0.58	i	-34	5	0.018	0.0044	?	0.0068	0.016	0.01
COCCN(CC(=O)NC1CCCCC1)C(=O)/C=C/C(=O)c1ccc(OC)cc1O	0.03	-39	1.3	i	/	-5	/	/	/	/	/	/
CCCCCCSc1nsc(NC(=O)CC(C)C)n1	1.3	10	-0.19	i	/	23	/	/	/	/	/	/
CCOc1ccc(Br)cc1S(=O)(=O)Nc1cccc(S(=O)(=O)N(C)C)c1	-0.68	2	0.05	i	1	5	/	/	/	/	/	/
O=C(c1ccc([N+](=O)[O-])s1)N1CCCc2ccccc21	/	1	/	/	/	/	/	/	/	/	/	/
O=C(NNC(=O)C12CC3CC(CC(C3)C1)C2)c1ccccn1	22*	4	-1.1	/	16	/	0.006	0.041*	0.044*	0.027*	0.042*	0.03*
COc1ccc(CCNc2oc(COc3ccccc3F)nc2C#N)cc1OC	-4*	/	/	i	6	4	0.0061	?	0.026*	0.0062*	0.015*	?
CCNC(=O)c1ccc2c(c1)C1C3CCC(C3)C1C(c1ccccc1)N2 (centres undefined)	-1.2	3	-0.66	i	1	55	/	/	/	/	/	/
O=C1CSC(c2ccc(F)cc2)N1c1ccccc1F (centres undefined)	/	-3	/	/	/	/	/	/	/	/	/	/
S=C1NCCc2ccccc2C1c1ccccc1 (centres undefined)	-0.0022	0	/	i	6	21	/	/	/	/	/	/
COc1cc(OC)c(NC(=O)c2c(-c3ccccc3)noc2C)cc1Cl	0.11	3	-0.38	i	1	-5	/	/	/	/	/	/
Cc1cccnc1NC(=O)Nc1cccc(Cl)c1	/	4	/	/	/	/	/	/	/	/	/	/
N#Cc1cnc(NN)nc1	-0.013	1	-0.12	i	7	-8	/	/	/	/	/	/
COc1ccccc1S(=O)(=O)Cc1ccc(C(=O)N2CCN(c3ccccn3)CC2)o1	-0.43	/	0.28	i	-2	5	/	/	/	/	/	/
COc1ccc(C(=O)c2cn[nH]c2-c2cc(Cl)ccc2O)cc1	-5.1*	-16	0.16	i	-6	4	0.0099	0.006	0.033	0.0072	0.022	0.011
O=C(O)CCC(=O)N1N=C(c2ccc(Br)cc2)CC1c1cccc(Br)c1 (centres undefined)	/	25	/	/	/	/	/	/	/	/	/	/
O=C(NC(=S)NNC(=O)c1cnccn1)c1ccc(Cl)cc1	9.1*	40	/	/	7	/	0.012	0.013*	0.036	?	?	?
O=C(NC(=S)N1CCN(C(c2ccccc2)c2ccccc2)CC1)c1ccc(S(=O)(=O)N2CCOCC2)cc1	8.7*	66*	-2.1	i	6	7	0.006	0.024*	0.032	0.013*	?	?
COc1ccc(C2CC(C)=C(C#N)S(=O)(=O)C2C#N)cc1 (centres undefined)	0.73	9	0.43	/	-12	/	/	/	/	/	/	/
O=C(Nc1ccc(C(=O)N2CCOCC2)cc1)c1cnn2c(C(F)F)cc(-c3ccccc3)nc12	-0.29	10	/	i	-2	-6	/	/	/	/	/	/
CCOC(=O)N1CCN(C(=O)c2cc(C)no2)CC1	-3.9*	-1	-0.35	i	/	10	0.0072	0.0047	0.031	0.0072	0.018	0.01
COc1ccc(NC(=O)CSc2nnc(CNC(=O)c3ccco3)o2)c(OC)c1	/	-2	-0.03	i	8	1	0.017	0.0052	0.027	0.0071	0.016	0.01
O=C(COc1ccccc1[N+](=O)[O-])N1CCN(c2ccccn2)CC1	/	-4	/	/	/	/	/	/	/	/	/	/
Cc1cccc(CSC(Nc2ccc(F)cc2)=C(C#N)C#N)c1	-5*	20	-0.7	i	-2	80*	0.0073	0.0064	0.029	0.0057*	0.059*	0.01
COc1ccc(-c2csc(NC(=S)NC(=O)c3ccco3)n2)cc1Br	/	-16	/	/	/	/	/	/	/	/	/	/
O=C(NC(=S)Nc1ccccc1N1CCCCC1)c1ccccc1	12*	16	-0.35	i	4	67*	0.0064	0.023*	0.034	0.011*	0.028*	?
Cc1c(O)ccc2c(CN(C)Cc3ccccc3)cc(=O)oc12	-6.6*	14	-0.5	/	-4	/	0.0074	0.0057	0.034	?	0.015*	0.011
